Data from ChEMBL document CHEMBL4270659, “Discovery and anti-inflammatory evaluation of benzothiazepinones (BTZs) as novel non-ATP competitive inhibitors of glycogen synthase kinase-3β (GSK-3β)” (Bioorg Med Chem, 2018).
Blank lines part the entries; values can stand above or below the compound they belong to. The source made the active and inactive calls. No cut-off for these calls is given here.

How the values were obtained:
[1] = biological target: T1, Glycogen synthase kinase-3 beta (Homo sapiens, UniProt P49841); assay: Inhibition of human recombinant N-terminal His6-tagged human GSK-3beta expressed in Baculovirus infected SF9 cells using prephosphorylated-GS2 polypeptide as substrate after 30 mins by kinase-Glo reagent based luminescence assay
How it was run: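 GSK-3β was incubated with ATP and GS-2 substrate with or without compound. ATP remaining after the kinase reaction was quantified by Kinase-Glo luminescence. IC50 is the mean of triplicate experiments.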
Target sequence in this assay (P49841 whole entry): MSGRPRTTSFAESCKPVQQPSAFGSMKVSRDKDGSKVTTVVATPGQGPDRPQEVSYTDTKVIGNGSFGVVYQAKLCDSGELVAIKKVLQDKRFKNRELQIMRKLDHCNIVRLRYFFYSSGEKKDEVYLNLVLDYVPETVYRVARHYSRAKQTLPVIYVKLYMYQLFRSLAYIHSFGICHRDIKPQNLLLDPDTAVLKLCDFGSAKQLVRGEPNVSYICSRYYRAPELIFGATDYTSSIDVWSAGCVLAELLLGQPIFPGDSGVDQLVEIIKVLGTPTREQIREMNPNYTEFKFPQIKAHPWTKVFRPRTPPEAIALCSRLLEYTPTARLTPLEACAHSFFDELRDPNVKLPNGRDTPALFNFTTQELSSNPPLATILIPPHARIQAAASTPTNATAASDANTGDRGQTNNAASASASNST

[2] = biological target: Mast/stem cell growth factor receptor Kit (Homo sapiens) (UniProt P10721); assay: Inhibition of human c-KIT at 100 uM
How it was run: (§1)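 Kinase selectivity panel run at 100 μM inhibitor. Activity is reported as % inhibition, the mean of two independent experiments.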

[3] = biological target: Platelet-derived growth factor receptor alpha (Homo sapiens) (UniProt P16234); assay: Inhibition of human PDGFRalpha at 100 uM; how it was run: as §1
[4] = biological target: Casein kinase 2 (Homo sapiens) (UniProt P67870+P68400+P19784+Q8NEV1); assay: Inhibition of human CK2 at 100 uM; format: protein assay; how it was run: as §1
[5] = biological target: Vascular endothelial growth factor receptor 1 (Homo sapiens) (UniProt P17948); assay: Inhibition of human Flt1 at 100 uM; how it was run: as §1
[6] = biological target: Cyclin-dependent kinase 1 (Homo sapiens) (UniProt P06493); assay: Inhibition of human CDK1 at 100 uM; how it was run: as §1
Cyclin-dependent kinase 1 (Homo sapiens), sequence (P06493 whole entry, looked up): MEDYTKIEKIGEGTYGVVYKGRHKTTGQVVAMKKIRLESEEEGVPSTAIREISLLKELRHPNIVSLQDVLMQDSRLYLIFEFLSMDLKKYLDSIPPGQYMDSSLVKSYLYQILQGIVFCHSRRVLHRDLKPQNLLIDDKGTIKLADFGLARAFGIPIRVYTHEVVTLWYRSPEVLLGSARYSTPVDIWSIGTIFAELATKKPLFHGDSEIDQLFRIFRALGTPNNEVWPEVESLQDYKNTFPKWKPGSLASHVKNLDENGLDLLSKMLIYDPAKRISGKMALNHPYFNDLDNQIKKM

[7] = biological target: T1, Glycogen synthase kinase-3 beta; assay: Non-ATP competitive inhibition of recombinant N-terminal His6-tagged human GSK-3beta expressed in Baculovirus infected SF9 cells at 15 to 25 uM using prephosphorylated-GS2 polypeptide as substrate after 30 mins by kinase-Glo reagent based luminescence assay
How it was run: (§2)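 Kinetic analysis used the same Kinase-Glo GSK-3β assay. Inhibitor was tested at fixed concentrations while one substrate (ATP or GS-2) was held constant and the other varied, and the data were plotted as double-reciprocal plots.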
Target sequence in this assay (P49841 whole entry, looked up): as the sequence (P49841 whole entry) above

Mus musculus [8] = assay: In vivo inhibition of GSK-3beta in C57BL/6 mouse lung injury model assessed as upregulation of LPS-induced phosphorylation at Ser9 residue in lung at 80 uM, ip administered 12 hrs prior to LPS challenge and measured after 24 hrs by Western blot analysis relative to control; format: functional
How it was run: (§3)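 Mice were pretreated ip with compound (80 μM) or PBS, and LPS (10 mg/kg ip) was given 12 h later. Lungs were collected 24 h post-LPS, and p-GSK-3β and SIRT1 were detected by Western blot. Values are means ± SE of 4 independent experiments.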

[9] = biological target: Tyrosine-protein kinase ABL1 (Homo sapiens) (UniProt P00519); settings: at 100 µM
Tyrosine-protein kinase ABL1 (Homo sapiens), sequence (P00519 whole entry): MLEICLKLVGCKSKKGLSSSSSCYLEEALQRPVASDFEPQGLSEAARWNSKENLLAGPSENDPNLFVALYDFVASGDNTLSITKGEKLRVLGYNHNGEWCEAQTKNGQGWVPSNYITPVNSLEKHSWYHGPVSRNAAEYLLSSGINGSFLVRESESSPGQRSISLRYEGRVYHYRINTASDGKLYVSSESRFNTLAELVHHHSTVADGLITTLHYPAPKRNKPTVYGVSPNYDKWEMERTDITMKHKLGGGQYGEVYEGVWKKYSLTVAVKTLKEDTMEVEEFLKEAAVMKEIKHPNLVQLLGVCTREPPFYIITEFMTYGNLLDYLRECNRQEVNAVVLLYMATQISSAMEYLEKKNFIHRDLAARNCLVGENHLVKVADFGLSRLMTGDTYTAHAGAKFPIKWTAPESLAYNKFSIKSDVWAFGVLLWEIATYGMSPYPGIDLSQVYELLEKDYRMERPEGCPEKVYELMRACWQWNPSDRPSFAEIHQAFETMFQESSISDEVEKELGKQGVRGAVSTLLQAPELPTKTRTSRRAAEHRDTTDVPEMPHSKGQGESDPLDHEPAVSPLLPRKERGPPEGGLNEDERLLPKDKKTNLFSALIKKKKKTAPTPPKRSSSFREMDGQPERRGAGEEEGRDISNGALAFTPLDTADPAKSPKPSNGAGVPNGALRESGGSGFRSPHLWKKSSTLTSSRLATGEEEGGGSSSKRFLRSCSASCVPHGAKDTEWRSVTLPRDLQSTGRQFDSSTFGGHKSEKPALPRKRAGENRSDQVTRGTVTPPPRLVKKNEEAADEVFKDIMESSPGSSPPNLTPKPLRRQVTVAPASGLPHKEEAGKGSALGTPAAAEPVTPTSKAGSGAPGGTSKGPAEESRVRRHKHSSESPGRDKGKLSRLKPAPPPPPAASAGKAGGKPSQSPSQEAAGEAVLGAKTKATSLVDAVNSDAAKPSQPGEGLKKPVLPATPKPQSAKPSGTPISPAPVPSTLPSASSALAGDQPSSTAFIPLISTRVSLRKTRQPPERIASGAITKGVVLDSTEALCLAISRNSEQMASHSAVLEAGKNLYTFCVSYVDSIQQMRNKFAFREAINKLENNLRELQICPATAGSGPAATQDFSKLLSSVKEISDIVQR

[10] = biological target: Proto-oncogene tyrosine-protein kinase receptor Ret (Homo sapiens) (UniProt P07949); assay: Inhibition of human RET at 100 uM
Mus musculus [11] = assay: In vivo inhibition of GSK-3beta in C57BL/6 mouse lung injury model assessed as upregulation of SIRT1 expression in lung at 80 uM, ip administered 12 hrs prior to LPS challenge and measured after 24 hrs by Western blot analysis relative to control; format: functional; how it was run: as §3
[12] = biological target: Receptor tyrosine-protein kinase erbB-4 (Homo sapiens) (UniProt Q15303); assay: Inhibition of human ErbB4 at 100 uM; how it was run: as §1
[13] = biological target: Protein kinase C alpha type (Homo sapiens) (UniProt P17252); assay: Inhibition of human PKCalpha at 100 uM; how it was run: as §1
Mus musculus [14] = assay: Anti-inflammatory activity in C57BL/6 mouse lung injury model assessed as inhibition of IL-1beta mRNA expression level at 80 uM, ip administered 12 hrs prior to LPS challenge and measured after 24 hrs by qRT-PCR analysis; format: functional
Homo sapiens = organism: Homo sapiens; assay: Inhibition of human PKA at 100 uM; how it was run: as §1
[15] = biological target: Platelet-derived growth factor receptor beta (Homo sapiens) (UniProt P09619); assay: Inhibition of human PDGFRbeta at 100 uM; how it was run: as §1
Platelet-derived growth factor receptor beta (Homo sapiens), sequence (P09619 whole entry): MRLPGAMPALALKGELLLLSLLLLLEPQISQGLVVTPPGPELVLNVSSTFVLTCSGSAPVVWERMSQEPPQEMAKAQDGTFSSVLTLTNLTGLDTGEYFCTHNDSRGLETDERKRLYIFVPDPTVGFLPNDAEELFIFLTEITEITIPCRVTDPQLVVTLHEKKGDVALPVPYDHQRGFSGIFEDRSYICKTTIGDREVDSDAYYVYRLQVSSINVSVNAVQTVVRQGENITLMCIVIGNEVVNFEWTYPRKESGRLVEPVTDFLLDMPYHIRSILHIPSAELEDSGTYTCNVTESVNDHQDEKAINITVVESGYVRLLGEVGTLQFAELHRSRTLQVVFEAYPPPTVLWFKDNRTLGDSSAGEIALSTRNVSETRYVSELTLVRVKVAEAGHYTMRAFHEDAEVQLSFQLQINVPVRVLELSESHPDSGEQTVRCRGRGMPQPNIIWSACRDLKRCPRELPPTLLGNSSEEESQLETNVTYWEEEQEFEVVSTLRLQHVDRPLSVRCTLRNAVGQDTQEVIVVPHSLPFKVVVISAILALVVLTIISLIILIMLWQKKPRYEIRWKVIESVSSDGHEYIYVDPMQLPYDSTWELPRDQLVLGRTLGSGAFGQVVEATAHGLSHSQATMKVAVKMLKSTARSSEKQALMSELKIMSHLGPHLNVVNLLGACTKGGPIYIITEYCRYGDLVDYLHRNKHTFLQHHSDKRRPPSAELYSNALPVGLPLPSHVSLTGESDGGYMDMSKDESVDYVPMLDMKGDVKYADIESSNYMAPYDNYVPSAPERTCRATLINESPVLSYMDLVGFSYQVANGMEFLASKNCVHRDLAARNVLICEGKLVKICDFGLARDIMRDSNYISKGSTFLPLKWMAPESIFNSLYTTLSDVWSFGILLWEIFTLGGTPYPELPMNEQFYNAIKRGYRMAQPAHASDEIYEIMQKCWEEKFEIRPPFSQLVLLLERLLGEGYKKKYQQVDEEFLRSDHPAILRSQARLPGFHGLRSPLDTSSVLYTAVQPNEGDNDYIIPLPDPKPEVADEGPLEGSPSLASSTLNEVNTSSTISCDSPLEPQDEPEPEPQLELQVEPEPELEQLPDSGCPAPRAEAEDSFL

Mus musculus [16] = assay: Anti-inflammatory activity in C57BL/6 mouse lung injury model assessed as inhibition of IL-6 mRNA expression level at 80 uM, ip administered 12 hrs prior to LPS challenge and measured after 24 hrs by qRT-PCR analysis; format: functional
[17] = biological target: Proto-oncogene tyrosine-protein kinase Src (Homo sapiens) (UniProt P12931); settings: at 100 µM
Proto-oncogene tyrosine-protein kinase Src (Homo sapiens), sequence (P12931 2-536 limits assumed): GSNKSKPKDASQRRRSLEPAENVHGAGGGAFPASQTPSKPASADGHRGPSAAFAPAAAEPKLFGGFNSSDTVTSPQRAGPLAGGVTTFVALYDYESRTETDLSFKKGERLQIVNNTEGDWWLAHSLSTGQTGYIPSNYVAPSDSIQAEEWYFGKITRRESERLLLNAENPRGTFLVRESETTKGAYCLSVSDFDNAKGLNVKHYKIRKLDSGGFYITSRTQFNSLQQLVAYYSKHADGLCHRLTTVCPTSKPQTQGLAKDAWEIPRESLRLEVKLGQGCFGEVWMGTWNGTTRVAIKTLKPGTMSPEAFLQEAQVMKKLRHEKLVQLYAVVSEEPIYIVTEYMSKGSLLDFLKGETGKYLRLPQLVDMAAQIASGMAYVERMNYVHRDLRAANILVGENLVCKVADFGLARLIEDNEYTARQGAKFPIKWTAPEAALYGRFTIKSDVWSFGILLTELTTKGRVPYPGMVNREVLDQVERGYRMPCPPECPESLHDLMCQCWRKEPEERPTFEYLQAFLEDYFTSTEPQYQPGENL

Mus musculus [18] = assay: Anti-inflammatory activity in C57BL/6 mouse lung injury model assessed reduction in lung tissue damage at 80 uM, ip administered 12 hrs prior to LPS challenge and measured after 24 hrs by Hematoxylin and eosin staining-based light microscopic analysis; format: functional; parameters: scale not given: the % may be the effect or the level left
How it was run: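 C57BL/6 mice received compound (80 μM) or PBS ip, followed 12 h later by LPS (10 mg/kg ip). At 24 h after LPS, lungs were fixed, embedded, sectioned and H&E stained. Hemorrhage, edema, interstitial inflammatory cell infiltration, hyaline membrane and atelectasis were each graded 0–4 to give an injury score. Mean ± SEM, n = 5 mice.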

[19] = biological target: Fibroblast growth factor receptor 1 (Homo sapiens) (UniProt P11362); assay: Inhibition of human FGFR1 at 100 uM; how it was run: as §1
Fibroblast growth factor receptor 1 (Homo sapiens), sequence (P11362 22-822 limits assumed): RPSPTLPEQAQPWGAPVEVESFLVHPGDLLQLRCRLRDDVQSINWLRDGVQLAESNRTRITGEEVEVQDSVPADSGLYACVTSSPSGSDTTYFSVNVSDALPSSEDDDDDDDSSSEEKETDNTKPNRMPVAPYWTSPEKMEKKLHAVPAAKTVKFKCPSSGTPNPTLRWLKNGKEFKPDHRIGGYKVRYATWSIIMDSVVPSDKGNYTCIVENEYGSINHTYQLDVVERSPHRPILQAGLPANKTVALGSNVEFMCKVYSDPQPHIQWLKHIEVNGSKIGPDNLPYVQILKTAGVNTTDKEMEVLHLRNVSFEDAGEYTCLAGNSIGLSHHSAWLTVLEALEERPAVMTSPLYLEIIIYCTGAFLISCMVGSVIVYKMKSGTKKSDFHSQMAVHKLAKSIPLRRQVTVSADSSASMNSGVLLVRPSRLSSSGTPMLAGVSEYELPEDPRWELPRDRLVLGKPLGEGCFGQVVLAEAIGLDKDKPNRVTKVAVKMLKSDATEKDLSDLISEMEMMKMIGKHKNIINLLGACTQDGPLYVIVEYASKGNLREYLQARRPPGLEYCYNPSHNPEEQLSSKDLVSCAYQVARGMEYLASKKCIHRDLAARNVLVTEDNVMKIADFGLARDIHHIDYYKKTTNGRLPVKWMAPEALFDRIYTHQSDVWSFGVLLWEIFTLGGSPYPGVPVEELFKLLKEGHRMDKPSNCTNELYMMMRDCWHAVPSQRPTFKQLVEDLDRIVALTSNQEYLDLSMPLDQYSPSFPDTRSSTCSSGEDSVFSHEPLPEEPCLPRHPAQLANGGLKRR

[20] = biological target: Vascular endothelial growth factor receptor 2 (Homo sapiens) (UniProt P35968); assay: Inhibition of human KDR at 100 uM; how it was run: as §1
[21] = biological target: T1, Glycogen synthase kinase-3 beta; assay: Non-ATP competitive inhibition of recombinant N-terminal His6-tagged human GSK-3beta expressed in Baculovirus infected SF9 cells at 20 to 30 uM using prephosphorylated-GS2 polypeptide as substrate after 30 mins by kinase-Glo reagent based luminescence assay; how it was run: as §2
Target sequence in this assay (P49841 whole entry, looked up): as the sequence (P49841 whole entry) above

Compound: NC(=O)c1ccccc1CN1C(=O)CC(c2ccc(C(=O)NCc3ccccc3)cc2)Sc2ccccc21 (stereo unspecified)
IC50 [1]: 100 µM

Compound: O=C(NC1CC1)c1ccc(C2CC(=O)N(Cc3ccccc3[N+](=O)[O-])c3ccccc3S2)cc1 (stereo unspecified)
IC50 [1]: > 100 µM

Compound: O=C1CC(c2ccc(-c3ccccc3)cc2)Sc2ccccc2N1Cc1ccccc1[N+](=O)[O-] (stereo unspecified)
IC50 [1]: 51 µM

Compound: CCN(CC)CCNC(=O)c1c(C)[nH]c(/C=C2\C(=O)Nc3ccc(F)cc32)c1C
inhibition [2]: 49.4%

Compound: CC(C)(C)NC(=O)c1ccc(C2CC(=O)N(Cc3ccccc3[N+](=O)[O-])c3ccccc3S2)cc1 (stereo unspecified)
IC50 [1]: 48 µM

Compound: O=C(NCc1cccc(Cl)c1)c1ccc(C2CC(=O)N(Cc3ccccc3[N+](=O)[O-])c3ccccc3S2)cc1 (stereo unspecified)
IC50 [1]: 35 µM

Compound: N#Cc1ccc(C2CC(=O)N(Cc3ccccc3[N+](=O)[O-])c3ccccc3S2)cc1 (stereo unspecified)
IC50 [1]: 45 µM

Compound: COC(=O)c1ccccc1C1CC(=O)N(Cc2ccccc2[N+](=O)[O-])c2ccccc2S1 (stereo unspecified)
IC50 [1]: 80 µM

Compound: O=C(NCc1ccccn1)c1ccc(C2CC(=O)N(Cc3ccccc3[N+](=O)[O-])c3ccccc3S2)cc1 (stereo unspecified)
IC50 [1]: 75 µM

Compound: COC(=O)c1cccc(C2CC(=O)N(Cc3ccccc3[N+](=O)[O-])c3ccccc3S2)c1 (stereo unspecified)
IC50 [1]: 66 µM

Compound: O=C(c1ccc(C2CC(=O)N(Cc3ccccc3[N+](=O)[O-])c3ccccc3S2)cc1)N1CCCCC1 (stereo unspecified)
IC50 [1]: 49 µM

Compound: CN1CCN(C(=O)c2ccc(C3CC(=O)N(Cc4ccccc4[N+](=O)[O-])c4ccccc4S3)cc2)CC1 (stereo unspecified)
IC50 [1]: > 100 µM

Compound: COC(=O)c1ccc(C2CC(=O)N(Cc3ccccc3[N+](=O)[O-])c3ccccc3S2)cc1 (stereo unspecified)
IC50 [1]: 35 µM

Compound: CCN(CC)C(=O)c1ccc(C2CC(=O)N(Cc3ccccc3[N+](=O)[O-])c3ccccc3S2)cc1 (stereo unspecified)
IC50 [1]: 90 µM

More lines, main results first:

IC50 [1]: 18 µM
Compound: Cc1ccc(CNC(=O)c2ccc(C3CC(=O)N(Cc4ccccc4[N+](=O)[O-])c4ccccc4S3)cc2)cc1 (stereo unspecified)

IC50 [1]: 35 µM
Compound: O=C(Nc1ccccn1)c1ccc(C2CC(=O)N(Cc3ccccc3[N+](=O)[O-])c3ccccc3S2)cc1 (stereo unspecified)

IC50 [1]: 25 µM
Compound: O=C(NCc1ccc(Br)cc1)c1ccc(C2CC(=O)N(Cc3ccccc3[N+](=O)[O-])c3ccccc3S2)cc1 (stereo unspecified)

IC50 [1]: 27 µM
Compound: COc1ccc(CNC(=O)c2ccc(C3CC(=O)N(Cc4ccccc4[N+](=O)[O-])c4ccccc4S3)cc2)cc1 (stereo unspecified)

IC50 [1]: 27 µM
Compound: O=C(NCc1ccco1)c1ccc(C2CC(=O)N(Cc3ccccc3[N+](=O)[O-])c3ccccc3S2)cc1 (stereo unspecified)

IC50 [1]: 20 µM
Compound: O=C(NCc1ccccc1F)c1ccc(C2CC(=O)N(Cc3ccccc3[N+](=O)[O-])c3ccccc3S2)cc1 (stereo unspecified)

inhibition [3]: 7.2% | inhibition [4]: 20% | inhibition [5]: 6.8% | inhibition [6]: 16% | inhibition [7]: Active | inhibition [2]: 28% | inhibition [9]: 0% | inhibition [10]: 68% | inhibition [12]: 12.2% | inhibition [13]: 12% | inhibition (Homo sapiens): 0% | inhibition [15]: 5.5% | inhibition [17]: 7.2% | inhibition [19]: 13.5% | IC50 [1]: 28 µM
Compound: O=C(NCc1ccccc1)c1ccc(C2CC(=O)N(Cc3ccccc3[N+](=O)[O-])c3ccccc3S2)cc1 (stereo unspecified)
fold change (FC) (Mus musculus [8]): 1.42 | fold change (FC) (Mus musculus [11]): 1.93 | inhibition (INH) (Mus musculus [14]): 43.18% | inhibition (INH) (Mus musculus [16]): 38.16% | Activity (Mus musculus [18]): 65%

IC50 [1]: 18 µM
Compound: O=C(NCc1ccc(F)cc1)c1ccc(C2CC(=O)N(Cc3ccccc3[N+](=O)[O-])c3ccccc3S2)cc1 (stereo unspecified)

inhibition [4]: -6% | inhibition [5]: 8.9% | inhibition [6]: 22% | inhibition [20]: 8.7% | inhibition [21]: Active | inhibition [9]: 46.6% | inhibition [10]: 18.5% | inhibition [13]: 2% | inhibition (Homo sapiens): -7% | inhibition [15]: 41.2% | inhibition [17]: 0% | inhibition [19]: 5.4% | IC50 [1]: 25 µM
Compound: O=C1CC(c2ccc(C(=O)NCc3cccc(Cl)c3)cc2)Sc2ccccc2N1 (stereo unspecified)
fold change (FC) (Mus musculus [11]): 1.34 | inhibition (INH) (Mus musculus [14]): 28.84% | inhibition (INH) (Mus musculus [16]): 24.35% | Activity (Mus musculus [18]): 49%

IC50 [1]: 19 µM
Compound: O=C(NCc1cccc(F)c1)c1ccc(C2CC(=O)N(Cc3ccccc3[N+](=O)[O-])c3ccccc3S2)cc1 (stereo unspecified)

IC50 [1]: 21 µM
Compound: O=C(NCCc1ccccc1)c1ccc(C2CC(=O)N(Cc3ccccc3[N+](=O)[O-])c3ccccc3S2)cc1 (stereo unspecified)

IC50 [1]: 17 µM
Compound: CS(=O)(=O)Nc1ccccc1CN1C(=O)CC(c2ccc(C(=O)NCc3cccc(Cl)c3)cc2)Sc2ccccc21 (stereo unspecified)

IC50 [1]: 22 µM
Compound: CCCCNC(=O)c1ccc(C2CC(=O)N(Cc3ccccc3[N+](=O)[O-])c3ccccc3S2)cc1 (stereo unspecified)

IC50 [1]: 33 µM
Compound: O=C(NCc1ccc(Cl)cc1)c1ccc(C2CC(=O)N(Cc3ccccc3[N+](=O)[O-])c3ccccc3S2)cc1 (stereo unspecified)

IC50 [1]: 32 µM
Compound: O=C(NC1CCCCC1)c1ccc(C2CC(=O)N(Cc3ccccc3[N+](=O)[O-])c3ccccc3S2)cc1 (stereo unspecified)

IC50 [1]: 20 µM
Compound: Cc1ccc(C2CC(=O)N(Cc3ccccc3[N+](=O)[O-])c3ccccc3S2)cc1 (stereo unspecified)

IC50 [1]: 18 µM
Compound: CS(=O)(=O)c1cccc(N2C(=O)CC(c3ccc(C(=O)NCc4cccc(Cl)c4)cc3)Sc3ccccc32)c1 (stereo unspecified)
